In ChEMBL document CHEMBL3400073, “Design, synthesis and biological evaluation of new hybrid anticonvulsants derived from N-benzyl-2-(2,5-dioxopyrrolidin-1-yl)propanamide and 2-(2,5-dioxopyrrolidin-1-yl)butanamide derivatives” (Bioorg Med Chem, 2015):
Calls of active or inactive are those of the source. No cut-off for these calls is given here.

How the values were obtained:
[1] = tested on: Mus musculus; test: Anticonvulsant activity in intraperitoneally dosed Albino Swiss CD1 mouse assessed as time to peak effect after 2 hrs by subcutaneous pentylenetetrazole test; type: functional
[2] = tested on: Mus musculus; test: Anticonvulsant activity in intraperitoneally dosed Albino Swiss CD1 mouse by subcutaneous pentylenetetrazole test; type: functional
In short: (§1)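 Male CD-1 mice were dosed ip (0.1 mL/10 g, methylcellulose vehicle), at least four dose groups of 6 mice each. Protection in MES meant no hindlimb tonic extension after a 25 mA, 50 Hz, 0.2 s ear-electrode shock. Protection in scPTZ meant no clonus over 30 min.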

[3] = tested on: Mus musculus; test: Anticonvulsant activity in intraperitoneally dosed Albino Swiss CD1 mouse after 0.5 hrs by subcutaneous pentylenetetrazole test; type: functional; in short: as §1
[4] = tested on: Mus musculus; test: Anticonvulsant activity in intraperitoneally dosed Albino Swiss CD1 mouse after 2 hrs by subcutaneous pentylenetetrazole test; type: functional; in short: as §1
[5] = tested on: Mus musculus; test: Neurological toxicity in Albino Swiss CD1 mouse at 100 mg/kg, ip after 2 hrs by rotarod test; type: organism-based; set-up: dose 100 mg/kg, route intraperitoneal; settings: in vivo
In short: (§2)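 Mice were trained on a 2 cm rod for 3 min, with unlimited trials, at least 24 h before testing. Each was then dosed ip at 100 mg/kg and tested at 10 rpm 0.5 h or 2 h later, in groups of 4. Failure to stay on the rod for at least 1 min indicated neurotoxicity.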

[6] = tested on: Mus musculus; test: Protective index, ratio of neurotoxic TD50 in Albino Swiss CD1 mouse by rotarod test to anticonvulsant ED50 in Albino Swiss CD1 mouse by subcutaneous pentylenetetrazole test
In short: (§3)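 The protective index is the rotarod TD50 divided by the MES or scPTZ ED50. Each value came from ip dosing in male CD-1 mice with probit analysis, and the reference drugs were tested under the same conditions.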

[7] = tested on: Mus musculus; test: Anticonvulsant activity in intraperitoneally dosed Albino Swiss CD1 mouse assessed as time to peak effect by maximal electroshock test; type: functional
[8] = Neurological toxicity in intraperitoneally dosed Albino Swiss CD1 mouse by rotarod test; type: organism-based; settings: in vivo, ip
In short: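 Mice trained on the rotarod were given various ip doses, four groups in all, and tested at 10 rpm. Failure to stay on the rod for at least 1 min indicated neurotoxicity.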

[9] = tested on: Mus musculus; test: Neurological toxicity in Albino Swiss CD1 mouse at 100 mg/kg, ip after 0.5 hrs by rotarod test; type: organism-based; set-up: dose 100 mg/kg, route intraperitoneal; settings: in vivo; in short: as §2
[10] = tested on: Mus musculus; test: Anticonvulsant activity in Albino Swiss CD1 mouse at 100 mg/kg, ip after 2 hrs by maximal electroshock test; type: functional, organism-based; set-up: dose 100 mg/kg
In short: (§4)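 Male CD-1 mice, 16–26 g, in groups of 4, each mouse used once, were given 100 mg/kg ip (0.1 mL/10 g, methylcellulose vehicle). MES used 25 mA, 500 V, 50 Hz delivered by ear electrodes for 0.2 s, and absence of hindlimb tonic extension counted as protection. In scPTZ, mice without clonic convulsions over 30 min of observation counted as protected. Both tests were run 0.5 h or 2 h after dosing.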

[11] = tested on: Mus musculus; test: Anticonvulsant activity in Albino Swiss CD1 mouse at 100 mg/kg, ip after 0.5 hrs by maximal electroshock test; type: functional, organism-based; set-up: dose 100 mg/kg; in short: as §4
[12] = tested on: Mus musculus; test: Anticonvulsant activity in Albino Swiss CD1 mouse at 100 mg/kg, ip after 2 hrs by subcutaneous pentylenetetrazole test; type: functional, organism-based; set-up: dose 100 mg/kg; in short: as §4
[13] = species: Mus musculus; test: Protective index, ratio of neurotoxic TD50 in Albino Swiss CD1 mouse by rotarod test to anticonvulsant ED50 in Albino Swiss CD1 mouse by maximal electroshock test; in short: as §3
[14] = tested on: Mus musculus; test: Anticonvulsant activity in intraperitoneally dosed Albino Swiss CD1 mouse by maximal electroshock test; type: functional; settings: Albino Swiss CD1, ip; in short: as §1
[15] = tested on: Mus musculus; test: Anticonvulsant activity in intraperitoneally dosed Albino Swiss CD1 mouse after 0.5 hrs by maximal electroshock test; type: functional; in short: as §1
[16] = tested on: Mus musculus; test: Anticonvulsant activity in intraperitoneally dosed Albino Swiss CD1 mouse after 2 hrs by maximal electroshock test; type: functional; in short: as §1
[17] = tested on: Mus musculus; test: Anticonvulsant activity in Albino Swiss CD1 mouse at 100 mg/kg, ip after 0.5 hrs by subcutaneous pentylenetetrazole test; type: functional, organism-based; set-up: dose 100 mg/kg; in short: as §4
[18] = tested on: HEK293; test: Antiproliferative activity against HEK293 cells at 0.01 to 250 uM after 48 hrs by formazan based EZ4U assay; type: cell-based; settings: human, hek293, 48 h
In short: (§5)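 HEK-293 cells (1.5 × 10^4/well) and IMR-32 cells (2 × 10^4/well) were grown in DMEM with 10% FBS for 24 h to 60% confluence. Compound was diluted from a 25 mM DMSO stock to 0.01–250 µM final, with DMSO at or below 1%, and incubated 48 h at 37 °C in 5% CO2. EZ4U reagent was added for 5 h, then absorbance was read at 492 nm.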

[19] = Cytotoxic activity against human IMR32 cells at 0.01 to 250 uM after 48 hrs by formazan based EZ4U assay; type: cell-based; settings: imr-32, 48 h; in short: as §5
[20] = tested on: Mus musculus; test: Potency index, ratio of ED50 for […] acid to ED50 for compound in intraperitoneally dosed Albino Swiss CD1 mouse by subcutaneous pentylenetetrazole test; type: functional
[21] = tested on: Mus musculus; test: Ratio of protective index for […] acid to protective index for compound in intraperitoneally dosed Albino Swiss CD1 mouse
[22] = tested on: Liver microsome; test: Drug metabolism in human liver microsomes assessed as metabolite formation treated with 50 uM 2-(2,5-Dioxopyrrolidin-1-yl)-N-(2-fluorobenzyl)propanamide pre-incubated at 37 degC for 5 mins before addition of NADPH regeneration system measured after 120 mins by UPLC-MS/MS method; type: ADME; settings: 2 h
In short: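 Pooled human liver microsomes from adult males and females were used at 1 mg/ml in 0.1 M Tris-HCl, pH 7.4. After the 5 min preincubation, the NADPH regeneration system was added and the reaction ran for 120 min. It was quenched with cold methanol and centrifuged, and the supernatant was analysed by UPLC-MS/MS with ESI on a tandem quadrupole.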

Row | SMILES | Time [1] | ED50 [2] | MED50 [3] | MED50 [4] | Activity [5] | Ratio TD50/ED50 [6] | Time [7] | TD50 [8] | Activity [9] | Activity [10] | Activity [11] | Activity [12] | Ratio TD50/ED50 [13] | ED50 [14] | MED50 [15] | also measured
1 | CCC(C(=O)NCc1ccccc1F)N1C(=O)CCC1=O (racemic) | 0.5 h | 65.7 mg/kg | 100 mg/kg | 100 mg/kg | Non-toxic | 5.27 | 0.5 h | 346 mg/kg | Non-toxic | inactive | inactive |  |  |  |  | 
2 | CCC(C(=O)NCc1cccc(C(F)(F)F)c1)N1C(=O)CCC1=O (racemic) | 0.5 h | 77.4 mg/kg | 100 mg/kg |  | Non-toxic | 2.12 | 0.5 h | 163 mg/kg | Non-toxic | inactive | inactive | inactive |  |  |  | 
3 | CCC(C(=O)NCc1ccccc1Cl)N1C(=O)CCC1=O (racemic) | 0.5 h | 76.4 mg/kg | 100 mg/kg | 100 mg/kg | Non-toxic | 5.47 | 0.5 h | 418 mg/kg | Non-toxic | inactive |  |  | 3.7 | 113 mg/kg | 100 mg/kg | 
4 | CC1CC(=O)N(C(C)C(=O)NCc2ccc(C(F)(F)F)cc2)C1=O (racemic) | 2 h |  |  |  | Non-toxic |  | 2 h |  | Non-toxic |  | inactive | inactive |  | > 150 mg/kg |  | MED50 [16]: 100 mg/kg; Activity [17]: inactive
5 | CC(C(=O)NCc1ccccc1F)N1C(=O)CCC1=O (racemic) | 0.5 h |  | 100 mg/kg |  | Non-toxic |  | 0.5 h |  | Non-toxic | inactive |  | inactive |  |  | 100 mg/kg | Activity [18]: Non-toxic; Activity [19]: Non-toxic
6 | CCC(C(=O)NCc1ccc(F)cc1)N1C(=O)CCC1=O (racemic) | 0.5 h | 83.4 mg/kg | 100 mg/kg |  | Non-toxic | 3.22 | 0.5 h | 268 mg/kg | Non-toxic | inactive | inactive | inactive |  |  |  | 
7 | CC(C(=O)NCc1ccc(C(F)(F)F)cc1)N1C(=O)CCC1=O (racemic) | 2 h | 54.5 mg/kg |  | 100 mg/kg | Non-toxic | 2.62 | 0.5 h | 143 mg/kg | Non-toxic | inactive |  |  | 1.78 | 80 mg/kg | 100 mg/kg | Activity [17]: inactive
8 | CC1CC(=O)N(C(C)C(=O)NCc2ccccc2)C1=O (racemic) | 0.5 h | 78.3 mg/kg | 100 mg/kg |  | Non-toxic | 4.54 | 0.5 h | 355 mg/kg | Non-toxic | inactive |  | inactive | 3.34 | 106 mg/kg | 100 mg/kg | 
9 | CCC(C(=O)NCc1cccc(F)c1)N1C(=O)CCC1=O (racemic) | 0.5 h | 47.4 mg/kg | 100 mg/kg |  | Non-toxic | 6.89 | 0.5 h | 327 mg/kg | Non-toxic | inactive | inactive | inactive |  |  |  | Ratio ED50 [20]: 2.96; Ratio [21]: 3.05
10 | CCC(C(=O)NCc1ccccc1)N1C(=O)CCC1=O (racemic) | 0.5 h | 90.3 mg/kg | 100 mg/kg |  | Non-toxic | 3.46 | 0.5 h | 312 mg/kg | Non-toxic | inactive |  | inactive | 4.26 | 73.3 mg/kg | 100 mg/kg | 
11 | CCC(C(=O)NCc1ccccc1C(F)(F)F)N1C(=O)CCC1=O (racemic) | 0.5 h |  |  | 100 mg/kg | Non-toxic |  | 0.5 h |  | Non-toxic | inactive | inactive |  |  | > 150 mg/kg |  | Activity [17]: inactive
12 | CCC(C(=O)NCc1ccc(Cl)cc1)N1C(=O)CCC1=O (racemic) | 0.5 h | 50.8 mg/kg | 100 mg/kg | 100 mg/kg | Non-toxic | 3.43 | 0.5 h | 174 mg/kg | Non-toxic | inactive |  |  | 1.83 | 95.3 mg/kg | 100 mg/kg | 
13 | O=C(NCc1ccccc1F)C(CO)N1C(=O)CCC1=O (stereo not given) |  |  |  |  |  |  |  |  |  |  |  |  |  |  |  | Drug metabolism [22]: metabolite_detected
